In ChEMBL document CHEMBL4680142, “Thiazolidine-2,4-dione-based irreversible allosteric IKK-β kinase inhibitors: Optimization into in vivo active anti-inflammatory agents” (Eur J Med Chem, 2020):

Key:
RAW264.7 [1] = assay: Cytotoxicity against mouse RAW264.7 cells assessed as reduction in cell viability at 6 uM incubated for 24 hrs by MTT assay; format: cell-based; settings: raw264.7, 24 h
In short: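 MTT viability in RAW 264.7 cells seeded at 1×10^5 cells/mL and incubated overnight. Compounds added with or without LPS (1 µg/mL) for 24 h. MTT for 4 h at 37 °C, formazan dissolved in DMSO, absorbance read at 540 nm. IC80 is the concentration reducing viability to 80% with LPS.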

[2] = molecular target: T1, Inhibitor of nuclear factor kappa-B kinase subunit beta (Homo sapiens) (UniProt O14920); assay: Allosteric inhibition of IKKbeta (unknown origin) at 0.001 to 30 uM using 5FAM-GRHDSGLDSMK-NH2 as substrate incubated for 10 mins followed by substrate addition and measured after 40 mins by TR-FRET assay relative to control; settings: filed as negative allosteric modulator, dose 0.001-30 µM, time 50.0 min
T1 sequence (whole entry): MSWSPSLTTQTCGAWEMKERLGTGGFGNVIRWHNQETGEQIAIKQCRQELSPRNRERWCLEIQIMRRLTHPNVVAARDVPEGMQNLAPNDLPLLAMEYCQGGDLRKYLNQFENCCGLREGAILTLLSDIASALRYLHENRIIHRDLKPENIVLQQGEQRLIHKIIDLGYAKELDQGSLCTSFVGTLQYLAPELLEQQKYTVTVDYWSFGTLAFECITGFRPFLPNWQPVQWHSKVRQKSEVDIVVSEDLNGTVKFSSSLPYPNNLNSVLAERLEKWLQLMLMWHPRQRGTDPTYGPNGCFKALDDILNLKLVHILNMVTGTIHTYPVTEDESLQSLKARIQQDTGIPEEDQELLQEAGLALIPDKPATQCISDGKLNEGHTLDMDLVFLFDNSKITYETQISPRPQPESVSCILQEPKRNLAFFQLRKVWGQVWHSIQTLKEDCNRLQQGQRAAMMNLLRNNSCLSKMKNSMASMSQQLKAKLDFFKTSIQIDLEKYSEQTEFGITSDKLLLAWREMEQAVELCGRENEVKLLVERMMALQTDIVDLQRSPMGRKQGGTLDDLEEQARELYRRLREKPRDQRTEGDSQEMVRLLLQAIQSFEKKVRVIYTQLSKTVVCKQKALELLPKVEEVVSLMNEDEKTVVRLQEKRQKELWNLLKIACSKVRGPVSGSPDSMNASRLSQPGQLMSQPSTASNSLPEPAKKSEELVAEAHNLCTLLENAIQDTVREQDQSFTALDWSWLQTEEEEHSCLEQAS
In short: (§1)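 IKK2 (0.5 µg/mL) in 10 mM Tris-HCl pH 7.2, 10 mM MgCl2, 0.05% NaN3, 1 mM DTT, 0.01% Tween-20, room temperature. Compound (30 to 0.001 µM, ten roughly three-fold dilutions) preincubated 10 min with enzyme. Reaction started with 1 µM 5FAM-IκBα peptide and 3 µM ATP, run 0, 20, 40 or 60 min. IMAP binding reagent/terbium donor detection, TR-FRET read at 495/520 nm. Kobs fitted against concentration by nonlinear regression.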

RAW264.7 [3] = assay: Antiinflammatory activity against mouse RAW264.7 cells assessed as reduction in LPS-induced NO level incubated for 1 hr followed by LPS stimulation and measured after 24 hrs by Griess reagent based assay; format: functional, cell-based
In short: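 RAW 264.7 cells in 24-well plates received compounds (0.1, 1, 10 µM) or L-NIL 40 µM positive control, then LPS 1 µg/mL for 24 h. Nitrite in the medium measured by Griess reaction as an NO surrogate. Values referenced to levels before and after LPS stimulation.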

RAW264.7 [4] = assay: Antiinflammatory activity against mouse RAW264.7 cells assessed as reduction in LPS-induced PGE2 level incubated for 1 hr followed by LPS stimulation and measured after 24 hrs by ELISA; format: functional, cell-based
In short: (§2)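 RAW 264.7 cells (DMEM, 10% FBS, 37 °C, 5% CO2) plated at 2×10^5 cells/mL and left overnight. Compounds (0.1, 1, 10 µM) or NS-398 given for 1 h, then LPS 10 ng/mL for 24 h. Culture medium assayed by ELISA: competitive colorimetric for PGE2/TNF-α, mouse DuoSet for TNF-α/IL-6. IC50 is the concentration lowering the mediator to 50%.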

RAW264.7 [5] = assay: Antiinflammatory activity against mouse RAW264.7 cells assessed as reduction in LPS-induced IL-6 level incubated for 1 hr followed by LPS stimulation and measured after 24 hrs by ELISA; format: functional, cell-based; in short: as §2
[6] = molecular target: T2, Inhibitor of nuclear factor kappa-B kinase subunit beta (Homo sapiens, UniProt O14920); assay: Allosteric inhibition of IKKbeta (unknown origin) using 5FAM-GRHDSGLDSMK-NH2 as substrate incubated for 10 mins followed by substrate addition and measured after 20 mins by TR-FRET assay
T2 sequence (O14920 whole entry): T1 sequence (whole entry)
In short: (§3)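 Kinetic IMAP TR-FRET run with 0.5 µg/mL IKK2 in 10 mM Tris-HCl pH 7.2, 10 mM MgCl2, 0.05% NaN3, 1 mM DTT, 0.01% Tween-20. Compound (ten doses, 30 to 0.001 µM) pre-incubated with enzyme 10 min, then 1 µM IκBα-derived substrate and 3 µM ATP added. Room temperature. Reactions run 0, 20, 40 or 60 min. Ten-point curves fitted by nonlinear regression.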

[7] = molecular target: T2, Inhibitor of nuclear factor kappa-B kinase subunit beta; assay: Allosteric inhibition of IKKbeta (unknown origin) using 5FAM-GRHDSGLDSMK-NH2 as substrate incubated for 10 mins followed by substrate addition and measured immediately by TR-FRET assay; in short: as §3
[8] = Effect on NO production in non-stimulated mouse RAW264.7 cells at 10 uM after 24 hrs by Griess reagent based assay; settings: raw264.7, 24 h
[9] = Metabolic stability in rat plasma assessed as parent compound remaining at 1 uM measured upto 2 hrs by LC-MS/MS analysis; format: ADME, cell-free; settings: read-out: Stabilty
In short: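 Rat plasma incubated with 1 µM compound at 37 °C for 0, 15, 30, 60 and 120 min. After separation, remaining compound quantified by LC-MS/MS as % remaining.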

[10] = Cytotoxicity against non-stimulated mouse RAW264.7 cells upto 10 uM after 24 hrs by MTT assay; settings: raw264.7, 24 h
[11] = molecular target: T1, Inhibitor of nuclear factor kappa-B kinase subunit beta (Homo sapiens); assay: Allosteric inhibition of IKKbeta (unknown origin) at 0.001 to 30 uM using 5FAM-GRHDSGLDSMK-NH2 as substrate incubated for 10 mins followed by substrate addition and measured after 20 mins by TR-FRET assay relative to control; settings: filed as negative allosteric modulator, dose 0.001-30 µM, time 30.0 min; in short: as §1
RAW264.7 [12] = assay: Antiinflammatory activity against mouse RAW264.7 cells assessed as reduction in LPS-induced TNF-alpha level at 10 uM incubated for 1 hr followed by LPS stimulation and measured after 24 hrs by ELISA relative to control; format: functional; settings: time 25 hrs; in short: as §2
[13] = molecular target: T2, Inhibitor of nuclear factor kappa-B kinase subunit beta; assay: Allosteric inhibition of IKKbeta (unknown origin) using 5FAM-GRHDSGLDSMK-NH2 as substrate incubated for 10 mins followed by substrate addition and measured after 40 mins by TR-FRET assay; in short: as §3

For `CN1CCN(CCCOc2ccc(N3C(=O)S/C(=C\c4ccc(Oc5ccc(C#N)cc5)cc4)C3=O)cc2)CC1`, the Activity (RAW264.7 [1]) was “Non-Toxic”, the inhibition [2] was -4.47% and the IC50 (RAW264.7 [3]) was over 10000 nM. The IC50 (RAW264.7 [4]) was 9830 nM, the IC50 (RAW264.7 [5]) was over 10000 nM and the IC50 [6] was 347 nM. For the same compound, the IC50 [7] was 575 nM, the Activity [8] was “Non-Toxic” and the remaining at 2 h, 1 µM [9] was 73.6%. The Activity [10] was “Non-Toxic”, the inhibition [11] was -7.14% and the inhibition at 10 µM (RAW264.7 [12]) was 80%. The IC50 [13] was 251 nM.
For `CN1CCN(CCCCCOc2cccc(N3C(=O)S/C(=C\c4ccc(Oc5ccc([N+](=O)[O-])cc5)cc4)C3=O)c2)CC1`, the Activity (RAW264.7 [1]) was “Non-Toxic”, the inhibition [2] was -8.33% and the IC50 (RAW264.7 [3]) was over 10000 nM. It also gave an IC50 (RAW264.7 [4]) of over 10000 nM, an IC50 (RAW264.7 [5]) of over 10000 nM and an IC50 [6] of 245 nM. For the same compound, the IC50 [7] was 347 nM, the Activity [8] was “Non-Toxic” and the remaining at 2 h, 1 µM [9] was 83.3%. For the same compound, the Activity [10] was “Non-Toxic”, the inhibition [11] was -3.68% and the inhibition at 10 µM (RAW264.7 [12]) was 84%. The IC50 [13] was 219 nM.
